Assay results published in ChEMBL document CHEMBL1145471, “Small molecule regulators of autophagy identified by an image-based high-throughput screen” (Proc Natl Acad Sci U S A, 2007).

What was measured:
Assay type in all cases: functional
H4 [1] = assay: Effect on FYVE-RFP+ vesicle intensity per cell in human H4 cells after 2 hrs relative to control; parameters: concentration or dose not given beside the values
In short: (§1)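 H4 cells stably expressing FYVE-RFP (H4-FYVE), grown in DMEM with 10% FBS, penicillin/streptomycin and 2 mM L-glutamine at 37°C, 5% CO2, seeded in 96-well plates and exposed to compound. Fixed in 4% paraformaldehyde, nuclei stained with 3 μg/ml DAPI, FYVE-RFP+ vesicles quantified by high-throughput fluorescence microscopy against DMSO control. Triplicate wells, mean ± SD.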

H4 [2] = assay: Effect on FYVE-RFP+ vesicle intensity per cell in human H4 cells after 4 hrs relative to control; parameters: concentration or dose not given beside the values; in short: as §1
H4 [3] = assay: Increase in light chain 3-GFP+ autophagosome vesicle area per cell in human H4 cells at 7.7 uM after 24 hrs by high throughput fluorescence microscopy relative to control
In short: (§2)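 H4 cells stably expressing LC3-GFP, seeded in 96-well plates and exposed to compound for 24 h; fixed in 4% paraformaldehyde, nuclei stained with 3 μg/ml DAPI. Automated fluorescence microscopy scored number, size and intensity of LC3-GFP spots; values expressed relative to DMSO-treated wells, rapamycin positive control. Triplicate wells, mean ± SD; experiments repeated three times.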

H4 [4] = assay: Increase in light chain 3-GFP+ autophagosome vesicle intensity per cell in human H4 cells at 7.7 uM after 24 hrs by high throughput fluorescence microscopy relative to control; in short: as §2
H4 [5] = assay: Increase in light chain 3-GFP+ autophagosome vesicle number per cell in human H4 cells at 7.7 uM after 24 hrs by high throughput fluorescence microscopy relative to control
In short: (§3)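 H4 cells stably expressing LC3-GFP, kept in DMEM/10% FBS at 37°C, 5% CO2, were seeded in 96-well plates and exposed to compound for 24 h. Cells were then fixed in 4% paraformaldehyde and stained with 3 μg/ml DAPI. Automated fluorescence microscopy scored the number, size and intensity of LC3-GFP spots. Values are percent of DMSO wells, in triplicate, mean ± SD. Rapamycin served as positive control.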

H4 [6] = assay: Increase in long-lived protein degradation in human H4 cells after 24 hrs relative to control; parameters: concentration or dose not given beside the values
H4 [7] = assay: Induction of light chain 3-GFP level in human H4 cells at 7.7 uM after 24 hrs by high throughput fluorescence microscopy relative to control; in short: as §3
H4 [8] = assay: Increase in long-lived protein degradation in human H4 cells after 1 hr relative to control; parameters: concentration or dose not given beside the values
H4 [9] = assay: Effect on FYVE-RFP+ vesicle intensity per cell in human H4 cells after 8 hrs relative to control; parameters: concentration or dose not given beside the values; in short: as §1
H4 [10] = assay: Increase in long-lived protein degradation in human H4 cells after 2 hrs relative to control; parameters: concentration or dose not given beside the values
H4 [11] = assay: Increase in long-lived protein degradation in human H4 cells after 4 hrs relative to control; parameters: concentration or dose not given beside the values
H4 [12] = assay: Induction of light chain 3-GFP level in human H4 cells at 3.4 uM after 24 hrs by high throughput fluorescence microscopy relative to control; in short: as §3
H4 [13] = assay: Increase in light chain 3-GFP+ autophagosome vesicle area per cell in human H4 cells at 3.4 uM after 24 hrs by high throughput fluorescence microscopy relative to control; in short: as §2
H4 [14] = assay: Increase in FYVE-RFP+ vesicle intensity per cell in human H4 cells after 8 hrs relative to control; parameters: concentration or dose not given beside the values; in short: as §1
H4 [15] = assay: Increase in FYVE-RFP+ vesicle intensity per cell in human H4 cells after 4 hrs relative to control; parameters: concentration or dose not given beside the values; in short: as §1
H4 [16] = assay: Increase in light chain 3-GFP+ autophagosome vesicle intensity per cell in human H4 cells at 3.4 uM after 24 hrs by high throughput fluorescence microscopy relative to control; in short: as §2
H4 [17] = assay: Increase in light chain 3-GFP+ autophagosome vesicle number per cell in human H4 cells at 3.4 uM after 24 hrs by high throughput fluorescence microscopy relative to control; in short: as §2
H4 [18] = assay: Increase in FYVE-RFP+ vesicle intensity per cell in human H4 cells after 2 hrs relative to control; parameters: concentration or dose not given beside the values; in short: as §1
H4 [19] = assay: Induction of light chain 3-GFP level in human H4 cells at 5.9 uM after 24 hrs by high throughput fluorescence microscopy relative to control
In short: (§4)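 H4 cells stably expressing LC3-GFP, grown in DMEM with 10% FBS, penicillin/streptomycin and 2 mM L-glutamine at 37°C, 5% CO2. Cells were seeded in 96-well plates and exposed to library compounds at 3–12 μM for 24 h, then fixed in 4% paraformaldehyde and stained with 3 μg/ml DAPI. LC3-GFP spot number, size and intensity were measured by high-throughput fluorescence microscopy and expressed relative to DMSO. Triplicates, mean ± SD.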

H4 [20] = assay: Increase in light chain 3-GFP+ autophagosome vesicle number per cell in human H4 cells at 5.9 uM after 24 hrs by high throughput fluorescence microscopy relative to control
In short: (§5)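 H4 cells stably expressing LC3-GFP were grown in DMEM with 10% FBS and 2 mM L-glutamine at 37°C, 5% CO2. They were exposed to each compound for 24 h, with DMSO as negative and rapamycin as positive control. Cells were then fixed in 4% paraformaldehyde and stained with 3 μg/ml DAPI. High-throughput fluorescence imaging scored LC3-GFP spot number, size and intensity, expressed relative to DMSO. Mean ± SD of triplicates; experiments repeated three times.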

H4 [21] = assay: Increase in light chain 3-GFP+ autophagosome vesicle intensity per cell in human H4 cells at 5.9 uM after 24 hrs by high throughput fluorescence microscopy relative to control; in short: as §5
H4 [22] = assay: Increase in light chain 3-GFP+ autophagosome vesicle area per cell in human H4 cells at 5.9 uM after 24 hrs by high throughput fluorescence microscopy relative to control
In short: (§6)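 H4 cells stably expressing LC3-GFP, seeded in 96-well plates and exposed to compound for 24 h; screening concentrations were 3–12 μM, with rapamycin 0.22 μM and bafilomycin A1 0.40 μM. Cells fixed in 4% paraformaldehyde and stained with 3 μg/ml DAPI. Number, size and intensity of LC3-GFP spots measured by high-throughput fluorescence microscopy and expressed as percent of DMSO-treated wells. Rapamycin was the positive control. Triplicate wells, mean ± SD; experiments repeated three times.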

H4 [23] = assay: Increase in light chain 3-GFP+ autophagosome vesicle number per cell in human H4 cells at 7.0 uM after 24 hrs by high throughput fluorescence microscopy relative to control; in short: as §5
H4 [24] = assay: Increase in light chain 3-GFP+ autophagosome vesicle intensity per cell in human H4 cells at 7.0 uM after 24 hrs by high throughput fluorescence microscopy relative to control; in short: as §5
H4 [25] = assay: Increase in light chain 3-GFP+ autophagosome vesicle area per cell in human H4 cells at 7.0 uM after 24 hrs by high throughput fluorescence microscopy relative to control; in short: as §6
H4 [26] = assay: Induction of light chain 3-GFP level in human H4 cells at 7.0 uM after 24 hrs by high throughput fluorescence microscopy relative to control; in short: as §4

CN1CCN(C2=Nc3cc(Cl)ccc3Nc3ccccc32)CC1 [CLOZAPINE]
Activity (H4 [1]): 64.04%
Activity (H4 [2]): 74.79%
Activity (H4 [3]): 275.5%
Activity (H4 [4]): 350.13%
Activity (H4 [5]): 216.53%
Activity (H4 [6]): 119.5%
Activity (H4 [7]): 139.18%
Activity (H4 [8]): 115.64%
Activity (H4 [9]): 78.38%
Activity (H4 [10]): 125.71%
Activity (H4 [11]): 11.93%

CO[C@@H]1C[C@@H](C[C@H]2CC[C@H](C)[C@H]([C@@H](C)C(=O)O)O2)O[C@]2(O[C@](C)([C@H]3CC[C@@](C)([C@@H]4O[C@@H]([C@H]5O[C@@](O)(CO)[C@H](C)C[C@@H]5C)C[C@@H]4C)O3)C[C@H]2C)[C@@H]1C [NIGERICIN]
Activity (H4 [12]): 106.9%
Activity (H4 [6]): 95.98%
Activity (H4 [13]): 551.04%
Activity (H4 [8]): 91.75%
Activity (H4 [14]): 140.54%
Activity (H4 [15]): 145.4%
Activity (H4 [16]): 747.88%
Activity (H4 [17]): 375.67%
Activity (H4 [18]): 148.43%
Activity (H4 [10]): 88.14%
Activity (H4 [11]): 96.9%

CN(C)C[C@H](O)Cn1c2ccc(Br)cc2c2cc(Br)ccc21 [WISKOSTATIN]
Activity (H4 [19]): 96.96%
Activity (H4 [6]): 97.71%
Activity (H4 [8]): 68.51%
Activity (H4 [14]): 131.93%
Activity (H4 [15]): 240.08%
Activity (H4 [18]): 267.9%
Activity (H4 [10]): 90.21%
Activity (H4 [20]): 789.24%
Activity (H4 [11]): 92.99%
Activity (H4 [21]): 2401.38%
Activity (H4 [22]): 1226.54%

COC(=O)C1=C(C)NC(C)=C([N+](=O)[O-])C1c1ccccc1C(F)(F)F (centres undefined)
Activity (H4 [1]): 110.18%
Activity (H4 [2]): 57.79%
Activity (H4 [6]): 102.15%
Activity (H4 [8]): 104.43%
Activity (H4 [9]): 79.7%
Activity (H4 [23]): 146.82%
Activity (H4 [10]): 115.5%
Activity (H4 [24]): 181.32%
Activity (H4 [25]): 165.46%
Activity (H4 [11]): 115.35%
Activity (H4 [26]): 134.45%
